This is a sample that favours compounds with a hit; in the whole collection about 1% have one here.
MT stabilize HCS: microtubule stabilizers in HeLa cells, primary screen, imaging, high-content imaging | HeLa tubulin immunostaining HCS, 24 h; share of cells brighter than vehicle mean+2SD | 0.83% of 200,000 active | % tubulin-high responders, % at 10 µM;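 active = plate Z-score above 3 for both tubulin-high and condensed-nucleus cell shares, with cell loss under 80%, at 10 µM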;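 note: anti alpha tubulin signal scored within the nucleus-defined area of each cell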
TLR9-MyD88 block: inhibitors of TLR9-MyD88 association in cells, primary screen, cell-based, CHO, BLA complementation, fluorescence; Toll-like receptor 9 (Homo sapiens) + Myeloid differentiation primary response protein …; CCF4 FRET ratio; inhibition, % at 4.98 µM; 0.21% of 340,000 active; AID 504734, 2011;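 active = inhibition above the mean over all tested compounds plus 3 SD, cut at about 21% in these data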;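 note: 0% = DMSO only wells and 100% = clavulanate BLA inhibitor control wells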
Target sequence (Q99836 whole entry, looked up): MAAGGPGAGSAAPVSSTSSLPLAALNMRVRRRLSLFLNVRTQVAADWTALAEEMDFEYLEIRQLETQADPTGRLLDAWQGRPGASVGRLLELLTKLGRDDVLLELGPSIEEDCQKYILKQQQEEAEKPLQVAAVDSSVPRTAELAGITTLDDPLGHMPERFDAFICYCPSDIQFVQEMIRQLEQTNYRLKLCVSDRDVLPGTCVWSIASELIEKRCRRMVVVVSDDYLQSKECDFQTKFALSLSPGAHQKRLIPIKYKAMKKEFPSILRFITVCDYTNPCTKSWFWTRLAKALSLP
Target sequence (Q9NR96 whole entry, looked up): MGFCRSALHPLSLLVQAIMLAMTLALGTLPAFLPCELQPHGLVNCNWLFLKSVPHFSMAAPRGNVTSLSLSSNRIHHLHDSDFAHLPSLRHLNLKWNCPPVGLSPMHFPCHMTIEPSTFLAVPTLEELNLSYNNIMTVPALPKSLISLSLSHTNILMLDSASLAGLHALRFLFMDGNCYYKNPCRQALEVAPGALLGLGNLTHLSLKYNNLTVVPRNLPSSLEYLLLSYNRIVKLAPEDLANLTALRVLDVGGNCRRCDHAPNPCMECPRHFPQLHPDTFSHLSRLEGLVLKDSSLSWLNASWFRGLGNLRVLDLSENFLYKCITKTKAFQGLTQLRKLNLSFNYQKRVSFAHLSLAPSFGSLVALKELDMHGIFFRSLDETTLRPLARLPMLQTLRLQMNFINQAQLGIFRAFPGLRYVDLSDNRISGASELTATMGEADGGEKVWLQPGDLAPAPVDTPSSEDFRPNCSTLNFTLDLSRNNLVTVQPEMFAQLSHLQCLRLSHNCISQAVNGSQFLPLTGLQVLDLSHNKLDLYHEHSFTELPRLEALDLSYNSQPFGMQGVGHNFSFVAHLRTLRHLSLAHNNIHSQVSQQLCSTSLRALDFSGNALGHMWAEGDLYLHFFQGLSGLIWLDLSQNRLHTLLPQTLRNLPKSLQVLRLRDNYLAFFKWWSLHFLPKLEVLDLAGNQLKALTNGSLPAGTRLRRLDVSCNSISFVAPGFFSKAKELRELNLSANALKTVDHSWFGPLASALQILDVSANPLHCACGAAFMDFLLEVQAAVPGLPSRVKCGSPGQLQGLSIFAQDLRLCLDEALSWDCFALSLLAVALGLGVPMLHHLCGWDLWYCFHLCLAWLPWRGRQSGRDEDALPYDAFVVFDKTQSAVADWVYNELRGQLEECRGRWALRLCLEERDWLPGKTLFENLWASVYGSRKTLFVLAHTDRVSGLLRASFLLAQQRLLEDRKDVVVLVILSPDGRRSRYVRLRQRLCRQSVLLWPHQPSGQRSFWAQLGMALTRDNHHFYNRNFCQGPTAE
NOD2 RIPK2 PPI: NOD2-RIPK2 binding disruptors in cells, primary screen, fluorescence, CHO cells, BLA complementation; Receptor-interacting serine/threonine-protein kinase 2 (Homo sapiens), O43353; CCF4 ratio; inhibition, % at 4.98 µM; 0.38% of 360,000 active; AID 624267, 2012; in the data active = inhibition above about 21%;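 note: 0% = vehicle only and 100% = reference blocker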
bCat nuc transl: modulators of beta-catenin nuclear translocation, primary screen, imaging, HeLa cells, immunofluorescence, high-content. nuclear translocation activity, % at 5 µM. 0.3% of 190,000 active;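 active = nuclear translocation activity above 50% at 5 µM, with a well cell count of 50 or more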;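 note: per-cell ratio of nuclear to cytoplasmic median beta-catenin stain intensity; plate controls were DMSO negative control for no effect and GSK-3 inhibitor IX positive control for full effect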
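Test system: HeLa cells, endogenous beta-catenin; Compound: single 5 µM dose plus 0.02–20 µM confirmation series; Times: compound exposure 24 h at 37°C; Signal: fluorescence imaging of beta-catenin antibody stain plus DAPI; Read-out: % activation, nuclear-to-cytoplasmic median beta-catenin signal ratio per cell.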
TLR4-MyD88 BLA: inhibitors of TLR4-MyD88 association in cells, primary screen, cell-based, HeLa CL3-4, BLA complementation, FRET ratio | Toll-like receptor 4 (Homo sapiens) + Myeloid differentiation primary response protein … | HeLa CL3-4 TLR4/MyD88 BLA complementation | inhibition, % at 8.4 µM | 0.18% of 200,000 active; in the data active = inhibition above about 25%;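 note: 0% = vehicle and 100% = reference inhibitor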
Hsp70 activator: Hsp70 transcriptional activators, primary screen, cell-based, HeLa, Hsp70 promoter luciferase, luminescence, 10 µM. HeLa Hsp70 promoter luciferase reporter; scaled: vehicle 0, proteasome-inhibitor control 100%. activation, % at 10 µM. 0.04% of 200,000 active;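 active = activation above the mean across all tested compounds plus 3 SD, cutoff set per campaign, cut at about 5.5% in these data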;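 note: 100% = MG132 at 30 µM as the positive control and 0% = DMSO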
TLR9-MyD88 cf: TLR9-MyD88 association inhibitors, retest, confirmation, cell-based, CHO, BLA complementation, fluorescence, triplicate; inhibition, % at 4.98 µM; CCF4 FRET ratio; 51% of 680 active; shares compounds with TLR9-MyD88 block;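 active = mean inhibition across three repeats above about 21% taken from the earlier screen, limit read from the data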;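 note: blue over green emission ratio reports constitutive TLR9 MyD88 association via BLA complementation; 0% = DMSO vehicle wells and 100% = clavulanate BLA inhibitor wells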
BLA counter: beta-lactamase reporter inhibitors in CHO cells, artefact control for TLR9-MyD88 binding inhibitor project, cell-based, fluorescence; CHO-BLA cells, CCF4 FRET ratio, BLA reporter; shares compounds with TLR9-MyD88 block; inhibition, % at 4.98 µM; 7% of 680 active; AID 540251, 2011;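 active = mean inhibition above a 50% cutoff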;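 note: counterscreen of TLR9-MyD88 hits on CMV-driven BLA in CHO-K1 cells; 0% = DMSO alone and 100% = clavulanate blocking BLA; higher means less blue over green ratio so more BLA blockade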
TLR9 CHO tox: CHO cell viability loss – luminescence, single concentration, cytotoxicity control for TLR9-MyD88 binding inhibitor project; 39% of 680 active; shares compounds with TLR9-MyD88 block; inhibition, % at 4.98 µM; TLR9-MyD88 CHO cells cytotoxicity; in the data active = inhibition above about 11%
* = called active by the depositor; nt = no result given.

SMILES | MT stabilize HCS | TLR9-MyD88 block | NOD2 RIPK2 PPI | bCat nuc transl | TLR4-MyD88 BLA | Hsp70 activator | TLR9-MyD88 cf | BLA counter | TLR9 CHO tox
COc1cccc(N=C2CC(C)(C)CC(=O)/C2=C(/O)c2ccccc2)c1 | 2.2 | -10.4 | -8.1 | -4.3 | -10.2 | 0.0 | nt | nt | nt
O=C(NCCCN1CCOCC1)c1cccc(S(=O)(=O)N2CCc3ccccc32)c1 | nt | 4.5 | 5.3 | nt | nt | nt | nt | nt | nt
COC(=O)c1cc(C#N)c(N2CCOCC2)nc1C | 6.8 | 22.4* | -7.1 | -1.4 | -4.8 | -0.1 | -4.2 | -4.1 | 0.4
O=C(Nc1ccc(F)c(Cl)c1)c1cc(C2CCCCN2C(=O)c2cccs2)on1 (stereo unspecified) | nt | nt | -0.1 | nt | nt | nt | nt | nt | nt
CN(C)S(=O)(=O)c1cccc(NC(=O)c2cc([N+](=O)[O-])ccc2N2CCCCC2)c1 | nt | 21.6* | 7.9 | nt | nt | nt | 1.4 | 2.1 | 4.4
COCCNC(=O)Cn1nc(-c2ccc(C)cc2)ccc1=O | nt | 3.1 | 1.4 | nt | nt | nt | nt | nt | nt
COc1ccc(-c2csc3ncnc(Cl)c23)cc1 | 3.0 | 5.4 | -10.6 | -0.2 | -8.4 | -0.1 | nt | nt | nt
COc1cc(/C=C/C(=O)OCC(=O)Nc2ccc3[nH]c(=O)[nH]c3c2)ccc1OC(F)F | nt | 22.7* | -9.9 | nt | nt | nt | 6.8 | 2.6 | 7.1
CC(=O)N1CCCC(C)(C(=O)Nc2cccc(OC(C)C)c2)C1 (stereo unspecified) | nt | nt | 2.7 | nt | nt | nt | nt | nt | nt
Cc1ccc(C2=NN(C(=O)CN3CCN(C4CCS(=O)(=O)C4)CC3)C(c3ccco3)C2)cc1 (stereo unspecified) | nt | -4.3 | 1.8 | nt | nt | nt | nt | nt | nt
CCC(=O)Nc1ccc2c(c1)nc1n2CCN(CCOC)C1 | nt | 1.2 | -2.9 | nt | nt | nt | nt | nt | nt
CC(=O)Nc1nc2n(n1)C(c1ccccc1)C=C(c1ccccc1)N2 (stereo unspecified) | 5.3 | 56.5* | 56.2* | 0.8 | 18.0 | -0.2 | 34.0* | 40.1 | 1.4
CN(C)c1ccc(/C=C(\Cl)c2nc3ccccc3s2)cc1 | 7.7 | 25.3* | 16.9 | 4.6 | 18.3 | -0.4 | 16.0 | 22.6 | 9.7
COc1ccc(C(=O)/C(=C\c2ccco2)N2C=CC=CC2=C(C#N)C#N)cc1 | 11.7 | 27.8* | 85.1* | -1.0 | 5.8 | 1.6 | 19.1 | 9.2 | 96.3*
CCN(CC)c1ccc(C=NNc2ccc([N+](=O)[O-])cn2)cc1 | nt | 21.9* | 14.1 | nt | nt | nt | 38.4* | 38.8 | 2.9
Cc1ccc(C(=O)NCCN(C)C)c(C)c1 | 2.2 | -5.6 | -4.6 | nt | -5.6 | -0.1 | nt | nt | nt
O=c1oc2cc(O)ccc2cc1S(=O)(=O)c1ccccc1 | nt | -111.6 | -40.2 | nt | nt | nt | nt | nt | nt
COc1cc(C(=O)NN=Cc2ccc(N(C)C)cc2)cc(OC)c1OC | nt | 5.2 | 16.9 | nt | nt | nt | nt | nt | nt
N#Cc1ccc(-c2cccnc2)nc1SCC(=O)c1ccccc1 | nt | 21.3* | 13.5 | -1.2 | nt | nt | 9.3 | 8.8 | 10.0
O=C(O)c1ccc(C=C(c2nc3ccccc3s2)c2nc3ccccc3s2)cc1 | 1.8 | 0.5 | 6.5 | -0.4 | 3.0 | -0.1 | nt | nt | nt
O=C(CN1C(=O)/C(=C/c2ccccc2)SC1=S)NC1CCS(=O)(=O)C1 (stereo unspecified) | nt | 20.8* | -18.2 | nt | nt | nt | 2.5 | 1.6 | 1.8
COc1ccc(C)cc1S(=O)(=O)n1cnc(C)c1 | nt | -0.7 | 0.5 | nt | nt | nt | nt | nt | nt
CCS(=O)(=O)Nc1ccc(C(=O)c2ccccc2)cc1 | 2.4 | 22.3* | 7.7 | 3.4 | 6.0 | -0.1 | -5.9 | -3.5 | 5.0
CCc1nnc2c(NCCc3ccccc3)nc3ccccc3n12 | nt | -6.5 | -5.2 | nt | nt | nt | nt | nt | nt
COc1ccc(-c2nnn(Cc3ccccc3)n2)cc1OC | nt | -8.4 | 5.1 | nt | nt | nt | nt | nt | nt
SMILES | MT stabilize HCS | TLR9-MyD88 block | NOD2 RIPK2 PPI | bCat nuc transl | TLR4-MyD88 BLA | Hsp70 activator | TLR9-MyD88 cf | BLA counter | TLR9 CHO tox
O=C(COC(=O)c1ccc2c(c1[N+](=O)[O-])C(=O)c1ccccc1C2=O)NC1CC1 | 1.9 | 24.6* | 18.8 | 0.6 | 6.7 | 0.0 | 12.0 | -4.3 | 18.9*
COc1ccccc1-c1cc(C(F)(F)F)nc(S(=O)(=O)CCCC(=O)NC(C)C)n1 | 6.3 | -4.9 | -3.8 | 1.0 | -2.3 | -0.4 | nt | nt | nt
Cc1ccsc1C1C=C(c2cccc(Br)c2)Nc2ncnn21 (stereo unspecified) | 3.4 | 28.4* | 20.3 | 6.6 | -0.3 | -0.2 | 4.9 | 2.4 | 6.7
CN(C)CC1CC/C(=C\c2ccc(O)cc2)C1=O (stereo unspecified) | nt | 28.4* | 65.0* | nt | nt | nt | 23.8* | 2.5 | 97.0*
O=C(CN1C(=O)/C(=C/c2ccc(F)cc2)SC1=S)NC1CCS(=O)(=O)C1 (stereo unspecified) | nt | -0.2 | -13.6 | nt | nt | nt | nt | nt | nt
Cc1ccc(S(=O)(=O)C=CS(=O)(=O)c2ccc(C)cc2)cc1 | nt | 29.0* | 7.3 | nt | nt | nt | 37.2* | 24.1 | 97.3*
CS(=O)(=O)Nc1nc2n(n1)C(c1ccccc1)C=C(c1ccc(Br)cc1)N2 (stereo unspecified) | 2.3 | 36.6* | 46.9* | -0.8 | 17.0 | -0.2 | 7.7 | 8.8 | 2.1
O=C1/C(=C\c2cc([N+](=O)[O-])ccc2O)SC(=S)N1Cc1ccc(Cl)cc1 | nt | 23.5* | 13.1 | nt | nt | nt | 14.7 | 17.8 | 2.7
CCOc1cccc(/C=C(/C#N)c2nc3ccccc3[nH]2)c1OCC(=O)O | nt | 4.7 | -8.3 | nt | nt | nt | nt | nt | nt
COc1ccc(-n2cnc3cc(NCc4ccccn4)ccc32)cc1 | 1.8 | 4.3 | -1.8 | nt | 6.3 | 0.0 | nt | nt | nt
O=S1(=O)Nc2c(ccc3cccnc23)-c2ccccc21 | 4.6 | 20.9* | 24.9* | -3.5 | 6.9 | -0.2 | 32.6* | 16.8 | 98.7*
Cc1nn(CCCC(=O)NCCc2ccccc2)c(=O)c2nccn12 | nt | 10.2 | -0.7 | nt | nt | nt | nt | nt | nt
O=C1/C(=C\c2cccc(O)c2O)SC(=S)N1Cc1ccccc1 | nt | 5.8 | 10.2 | nt | nt | nt | nt | nt | nt
CCCn1c(/C=C/c2cc[n+](C)cc2)nc2ccccc21 | nt | 29.5* | 16.3 | nt | nt | nt | 17.2 | 22.1 | -0.8
CCOC(=O)CNC(=O)CSc1nc(-c2ccc(OC)cc2)ns1 | 0.8 | 22.4* | -1.0 | -7.1 | 2.1 | -0.2 | 1.4 | -2.5 | 5.2
